The record followed here is ChEMBL document CHEMBL1122348, “(E)-3-(4-Oxo-4H-quinazolin-3-yl)-2-propenoic acids, a new series of antiallergy agents” (1983).

The structures appear in SMILES notation. Activity calls are given as the source filed them. No cut-off for these calls is given here.

Test [1] concerns Rattus norvegicus. As to the kind of experiment: Anti-allergy activity test in rat passive cutaneous anaphylaxis (PCA) test at 16 mg/kg administered intraperitoneally. The test is classed as functional. To be noted: ip, route intraperitoneal. Put shortly: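 Rats given the compound intraperitoneally at 16 mg/kg in the passive cutaneous anaphylaxis model. The read-out is percent inhibition of the cutaneous anaphylactic response, and some entries carry p values.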

Test [2] concerns Rattus norvegicus. Put plainly: Tested for antiallergy activity in rat passive cutaneous anaphylaxis (PCA) test at 32 mg/kg administered perorally; pretreatment time is 30 min. Type of test: functional. To be noted: route oral.
The subject of test [3] is Rattus norvegicus. Put plainly: Tested for antiallergy activity in rat passive cutaneous anaphylaxis (PCA) test at 32 mg/kg administered perorally. Type of test: functional. The settings on record: route oral.
Test [4] deals with Rattus norvegicus. As to the kind of experiment: Inhibitory dose administered perorally against anaphylactic bronchospasm in passively sensitized rats. Type of test: functional. The settings on record: Bronchiole, po, read-out: ID50.
The subject of test [5] is Rattus norvegicus. Put plainly: Tested for antiallergy activity in rat passive cutaneous anaphylaxis (PCA) test at 32 mg/kg administered perorally; 30 minute pretreatment time. The test is classed as functional. The settings on record: route oral.
Test [6] concerns Rattus norvegicus. As to the kind of experiment: Tested for antiallergy activity in rat passive cutaneous anaphylaxis (PCA) test at 32 mg/kg administered perorally; In active. The test is classed as functional, organism-based. Details: dose 32 mg/kg.
Test [7] concerns Rattus norvegicus. As to the kind of experiment: Tested for antiallergy activity in rat passive cutaneous anaphylaxis (PCA) test at 32 mg/kg administered perorally; 10 min pretreatment time. Type of test: functional. The settings on record: route oral.
Test [8] deals with Rattus norvegicus. Put plainly: Percentage inhibition at 8 mg/kg administered intraperitoneally in rat passive cutaneous anaphylaxis (PCA) test, p<0.001. The settings on record: ip, route intraperitoneal. The test is classed as functional.

In the test with Rattus norvegicus [1], `COc1cccc2c(=O)n(/C=C/C(=O)O)cnc12` registered an inhibition in vivo at 16 mg/kg of 82%. Also, in the test on Rattus norvegicus [2], the inhibition in vivo at 32 mg/kg was 45%.
For `CSc1ccc2ncn(CCC(=O)O)c(=O)c2c1`, 16 mg/kg produced 14% inhibition in vivo in the test on Rattus norvegicus [1].
In the test on Rattus norvegicus [1], `COC(=O)/C=C/n1cnc2ccc(OC(C)C)cc2c1=O` displayed an inhibition in vivo at 16 mg/kg of 46%.
In the test with Rattus norvegicus [1], `O=C(O)/C=C/n1cnc2ccc(OCCO)cc2c1=O` gave an inhibition in vivo at 16 mg/kg of 67%. The same molecule gave an inhibition in vivo at 32 mg/kg with Rattus norvegicus [3] of 80%.
`CSc1ccc2ncn(/C=C/C(=O)O)c(=O)c2c1` [TIACRILAST]: in the test with Rattus norvegicus [4], the ED50 was 0.02 mg/kg. For the same molecule, in the test on Rattus norvegicus [1], 16 mg/kg produced 87% inhibition in vivo. The same molecule displayed an inhibition in vivo at 32 mg/kg in the test with Rattus norvegicus [3] of 75%.
As to `C[S+]([O-])c1ccc2ncn(/C=C/C(=O)O)c(=O)c2c1` (stereo not drawn), the inhibition in vivo at 16 mg/kg in the test with Rattus norvegicus [1] amounted to 89%. The inhibition in vivo at 32 mg/kg in the test on Rattus norvegicus [3] was 48%.
For `Cc1cc(C)c2ncn(/C=C/C(=O)O)c(=O)c2c1` the same measures were 82% and 70%.
The molecule `O=C(O)/C=C/n1cnc2ccc(O)cc2c1=O` showed an inhibition in vivo at 16 mg/kg in the test with Rattus norvegicus [1] of 56%.
`CSc1ccc2ncn(/C(C)=C/C(=O)O)c(=O)c2c1` had an inhibition in vivo at 16 mg/kg in the test on Rattus norvegicus [1] of 9%.
`COC(=O)/C=C/n1cnc2ccc(SC)cc2c1=O` gave an inhibition in vivo at 16 mg/kg in the test with Rattus norvegicus [1] of 39%.
In turn, `O=C(O)/C=C/n1cnc2ccc(Cl)cc2c1=O` returned an inhibition in vivo at 16 mg/kg with Rattus norvegicus [1] of 79%. Further, the inhibition in vivo at 32 mg/kg in the test with Rattus norvegicus [3] is 49%.
As for `CC(C)c1cc(C(C)C)c2ncn(/C=C/C(=O)O)c(=O)c2c1`, in the test with Rattus norvegicus [1], at 16 mg/kg the inhibition in vivo was 70%. Moreover, at 32 mg/kg the inhibition in vivo in the test with Rattus norvegicus [3] was 91%.
As to `CC(C)c1ccc2ncn(/C=C/C(=O)O)c(=O)c2c1`, in the test on Rattus norvegicus [4], the ED50 turned out to be 0.05 mg/kg. Moreover, in the test on Rattus norvegicus [1], at 16 mg/kg the inhibition in vivo was 100%. In the test on Rattus norvegicus [3], this molecule came in with an inhibition in vivo at 32 mg/kg of 89%.
With `COc1cc(OC)c2ncn(/C=C/C(=O)O)c(=O)c2c1`, the inhibition in vivo at 16 mg/kg in the test with Rattus norvegicus [1] is 81%. For the same molecule, the inhibition in vivo at 32 mg/kg in the test with Rattus norvegicus [5] is 31%.
For `CSc1ccc2c(c1)C(=O)N(/C=C/C(=O)O)CN2`, the inhibition in vivo at 16 mg/kg with Rattus norvegicus [1] was found to be 53%.
In the case of `CC(C)Sc1ccc2ncn(/C=C/C(=O)O)c(=O)c2c1`, the inhibition in vivo at 16 mg/kg with Rattus norvegicus [1] was 59%. The same molecule came in with an inhibition in vivo at 32 mg/kg in the test with Rattus norvegicus [3] of 56%.
The molecule `CCN(CC)CCOc1ccc2ncn(/C=C/C(=O)O)c(=O)c2c1` displayed an inhibition in vivo at 16 mg/kg in the test with Rattus norvegicus [1] of 16%. In addition, the inhibition entry in the test with Rattus norvegicus [6] was “inactive”.
For `COc1ccc2ncn(/C=C/C(=O)O)c(=O)c2c1`, the inhibition in vivo at 16 mg/kg with Rattus norvegicus [1] came out at 49%. Also, the inhibition in vivo at 32 mg/kg with Rattus norvegicus [3] worked out at 23%.
`COc1cc2ncn(/C=C/C(=O)O)c(=O)c2cc1OC` gave an inhibition in vivo at 16 mg/kg with Rattus norvegicus [1] of 88%.
Consider `CSc1ccc2ncn(/C=C\C(=O)O)c(=O)c2c1`, for which the inhibition in vivo at 16 mg/kg with Rattus norvegicus [1] worked out at 11%.
In turn, `O=C(O)/C=C/n1cnc2ccc(C3CC3)cc2c1=O` yielded an inhibition in vivo at 16 mg/kg in the test on Rattus norvegicus [1] of 100%. Further, the inhibition in vivo at 32 mg/kg with Rattus norvegicus [7] amounted to 81%.
For the molecule `CC(C)Oc1ccc2ncn(/C=C/C(=O)O)c(=O)c2c1`, testing at 16 mg/kg in the test with Rattus norvegicus [1] gave an inhibition in vivo of 87%. This molecule also showed an inhibition in vivo at 32 mg/kg in the test with Rattus norvegicus [3] of 70%.
`O=C(O)/C=C/n1cnc2ccccc2c1=O` registered an inhibition in vivo at 32 mg/kg in the test on Rattus norvegicus [3] of 55%.
In the test with Rattus norvegicus [1], `CS(=O)(=O)c1ccc2ncn(/C=C/C(=O)O)c(=O)c2c1` yielded an inhibition in vivo at 16 mg/kg of 70%.
`O=C(O)c1cc(=O)c2c(OCC(O)COc3cccc4oc(C(=O)O)cc(=O)c34)cccc2o1` [CROMOLYN SODIUM]: the inhibition in vivo at 8 mg/kg with Rattus norvegicus [8] is 46%. In the test with Rattus norvegicus [3], this molecule came in with an inhibition in vivo at 32 mg/kg of 18%.
In the test with Rattus norvegicus [1], `Cc1nc2ccc(C3CC3)cc2c(=O)n1/C=C/C(=O)O` registered an inhibition in vivo at 16 mg/kg of 39%.
